From paper PMC8898323 (ChemMedChem, 2021)
“Also recorded” adds a separate entry of the source. Like-named read-outs stand apart in the source and are kept apart here. Each block holds one compound with its values, some of them ahead of it.

What was measured:
hABHD6 = biological target: T1, hABHD6 (Homo sapiens, UniProt Q9BV23); assay: Fluorescence-based hABHD6 inhibition assay; format: biochemical; conditions: for fold loss in potency for ABHD6: versus the comparator analog named in the text; for inhibition at 10 µM: read-out: % inhibition hABHD6; for hABHD6 inhibition, result in words: words in table or text, table footnote c: inactive tested at 1uM
T1 sequence (Q9BV23 1-337): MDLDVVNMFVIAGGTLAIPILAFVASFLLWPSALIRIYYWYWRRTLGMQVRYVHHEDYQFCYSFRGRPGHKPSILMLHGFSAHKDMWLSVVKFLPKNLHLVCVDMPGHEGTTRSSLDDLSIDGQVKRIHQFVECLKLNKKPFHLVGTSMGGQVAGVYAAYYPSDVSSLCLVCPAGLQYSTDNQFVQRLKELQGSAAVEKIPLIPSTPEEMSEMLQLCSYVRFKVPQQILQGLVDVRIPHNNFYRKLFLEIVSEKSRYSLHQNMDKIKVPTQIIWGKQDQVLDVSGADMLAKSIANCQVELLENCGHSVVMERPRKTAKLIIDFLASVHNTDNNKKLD

hMGL = biological target: T2, hMGL (Homo sapiens, UniProt Q99685); assay: Fluorescence-based hMGL inhibition counterscreen; format: biochemical; conditions: for hMGL inhibition, result in words: inactive tested at 1uM
T2 sequence (Q99685 1-303): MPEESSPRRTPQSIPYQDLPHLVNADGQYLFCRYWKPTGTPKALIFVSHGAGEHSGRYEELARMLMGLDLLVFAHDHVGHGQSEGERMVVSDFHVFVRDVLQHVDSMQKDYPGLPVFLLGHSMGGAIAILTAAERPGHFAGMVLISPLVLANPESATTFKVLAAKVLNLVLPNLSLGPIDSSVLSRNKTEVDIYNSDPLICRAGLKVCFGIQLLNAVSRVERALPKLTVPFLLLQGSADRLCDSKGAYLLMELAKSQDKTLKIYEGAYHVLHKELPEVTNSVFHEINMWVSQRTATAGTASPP

hFAAH = biological target: T3, hFAAH (Homo sapiens, UniProt O00519); assay: Fluorescence-based hFAAH inhibition counterscreen; format: biochemical; conditions: for hFAAH inhibition, result in words: inactive tested at 1uM
T3 sequence (O00519 1-579): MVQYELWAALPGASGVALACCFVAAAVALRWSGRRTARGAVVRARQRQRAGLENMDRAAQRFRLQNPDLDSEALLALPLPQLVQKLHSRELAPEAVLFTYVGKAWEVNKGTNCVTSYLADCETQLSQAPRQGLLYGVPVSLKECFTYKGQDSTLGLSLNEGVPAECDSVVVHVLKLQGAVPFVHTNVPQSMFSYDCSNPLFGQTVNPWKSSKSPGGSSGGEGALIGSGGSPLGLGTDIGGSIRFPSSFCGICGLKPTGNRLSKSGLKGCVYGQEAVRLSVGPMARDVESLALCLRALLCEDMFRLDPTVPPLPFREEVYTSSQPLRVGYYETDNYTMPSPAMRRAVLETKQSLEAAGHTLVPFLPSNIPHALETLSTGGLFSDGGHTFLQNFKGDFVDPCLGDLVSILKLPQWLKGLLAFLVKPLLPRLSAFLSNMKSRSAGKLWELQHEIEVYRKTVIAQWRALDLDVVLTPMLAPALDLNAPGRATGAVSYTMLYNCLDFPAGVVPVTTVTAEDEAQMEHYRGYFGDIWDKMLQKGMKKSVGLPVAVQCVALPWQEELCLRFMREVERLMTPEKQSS

[1] = Metabolic stability in human liver microsomes; format: in vitro ADME; conditions: NADPH
In short: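 Inhibitor pre-incubated at 37 °C with liver microsomal protein of the given species. Reaction started with NADPH, or buffer as control. Proteins precipitated, then parent remaining measured by LC-MS/MS in SRM mode to give t1/2.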

[2] = Cassette pharmacokinetics in brain and plasma, male CD-1 mice; format: in vivo, mouse; conditions: for concentration at 15 min: iv; for concentration at 30 min / concentration at 60 min: po
In short: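 Male CD-1 mice (25–30 g), cassette dosing: single iv dose of 2 mg/kg and oral dose of 8 mg/kg per compound. Plasma and brain taken 15 min after iv, and 30 and 60 min after oral dosing, n = 3 per time point. Flash-frozen tissue extracted and quantified by LC-MS/MS (SRM) with internal standards.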

[3] = tested on: rat retina (AMPA excitotoxicity); conditions: cited from earlier work
ABHD6 = conditions: read-out: IC50 ABHD6; activity-based protein profiling (ABPP) assay; ref 22b; cited from earlier work
[4] = read-out: IC50 (nM) ± SEM hMGL, triplicate, eight concentrations
[5] = male, CD-1, mouse, brain, 8 mg/kg
[6] = male, CD-1, mouse, plasma, 8 mg/kg

- fold loss in potency for ABHD6 (hABHD6): about 2 fold
- IC50 (hMGL): 66.1 ± 2.4 nM
- inhibition at 0.1 µM (hFAAH; read-out: % inhibition hFAAH): 33%
Compound: N#Cc1cccc(OC(=O)N2CC(OC(c3ccc(F)cc3)c3ccc(F)cc3)C2)c1 [5a, 3-Cyanophenyl 3-(bis(4-fluorophenyl)methoxy)azetidine-1-carboxylate]

- fold loss in potency for ABHD6 (hABHD6): about 2 fold
- IC50 (hMGL): 6.4 ± 1.5 nM
- hFAAH inhibition, result in words (hFAAH): inactive
Compound: O=C(OC(C(F)(F)F)C(F)(F)F)N1CC(OC(c2ccc(F)cc2)c2ccc(F)cc2)C1 [6b, 1,1,1,3,3,3-Hexafluoropropan-2-yl 3-(bis(4-fluorophenyl)methoxy)azetidine-1-carboxylate]

- IC50 (hMGL; [4]): 83.5 ± 1.8 nM
- hFAAH inhibition, result in words (hFAAH): inactive
Compound: CN(C1CN(C(=O)OC(C(F)(F)F)C(F)(F)F)C1)C(c1ccc(F)cc1)c1ccc(F)cc1 [9d, 1,1,1,3,3,3-Hexafluoropropan-2-yl 3-((bis(4-fluorophenyl)methyl) (methyl)amino) azetidine-1-carboxylate]

- inhibition at 10 µM (hABHD6): 37%
- hABHD6 inhibition, result in words (hABHD6): practically inactive
- IC50 (hMGL; [4]): 348 ± 7.5 nM
- hFAAH inhibition, result in words (hFAAH): inactive
Compound: O=C(OC(C(F)(F)F)C(F)(F)F)N1CC(C(c2ccccc2)c2ccccc2)C1 [10d, 1,1,1,3,3,3-Hexafluoropropan-2-yl 3-benzhydrylazetidine-1-carboxylate]

- hMGL inhibition, result in words (hMGL): lacked activity; also recorded: inactive
Compound: O=C(OC(C(F)(F)F)C(F)(F)F)N1CCc2ccccc2C1 [14a, 1,1,1,3,3,3-Hexafluoropropan-2-yl 3,4-dihydroisoquinoline-2(1H)-carboxylate]
- hFAAH inhibition, result in words (hFAAH): lacked activity; also recorded: inactive^c

- inhibition at 10 µM (hABHD6): 35%
- hABHD6 inhibition, result in words (hABHD6): practically inactive
- hMGL inhibition, result in words (hMGL): inactive
- hFAAH inhibition, result in words (hFAAH): inactive
Compound: O=C(O[C@H](CO)C(F)(F)F)N1CCc2c(Br)cccc2C1 [14j, (R)-1,1,1-trifluoro-3-hydroxypropan-2-yl 5-bromo-3,4-dihydroisoquinoline-2(1H)-carboxylate]

- hMGL inhibition, result in words (hMGL): inactive
- hFAAH inhibition, result in words (hFAAH): inactive^f
- Microsomes t1/2 min Human [1]: most stable
- brain permeability, result in words ([2]; comparing brain and plasma levels after iv administration at 15 min): brain permeable
- Kp at 15 min ([2]; male, CD-1, mouse, brain, intravenous, 2 mg/kg): 1.2
- concentration at 15 min ([2]; male, CD-1, mouse, brain, 2 mg/kg): 735 ± 56 ng/g
- concentration at 30 min [2, 5]: 248 ± 89 ng/g
- concentration at 60 min [2, 5]: 227 ± 95 ng/g
- concentration at 15 min ([2]; male, CD-1, mouse, plasma, 2 mg/kg): 633 ± 46 ng/mL
- bioavailability ([2]; male, CD-1, mouse, plasma, oral, 8 mg/kg): 28%
- concentration at 30 min [2, 6]: 180 ± 72 ng/mL
- concentration at 60 min [2, 6]: 140 ± 31 ng/mL
Compound: O=C(OC(C(F)(F)F)C(F)(F)F)N1Cc2ccc(OCCN3CCOCC3)cc2C1 [22f, 1,1,1,3,3,3-Hexafluoropropan-2-yl 5-(2-morpholinoethoxy)isoindoline-2-carboxylate]
- AMPA-induced glia activation ([3]; rat retina): attenuated
- retina neuroprotection ([3]; rats, AMPA excitotoxicity): dose-dependent retina neuroprotection

- hMGL inhibition, result in words (hMGL): inactive
- inhibition at 1 µM (hFAAH; read-out: % inhibition hFAAH): 71%
Compound: O=C(OC(C(F)(F)F)C(F)(F)F)N1Cc2ccc(OCCN3CCCCC3)cc2C1 [22j, 1,1,1,3,3,3-Hexafluoropropan-2-yl 5-(2-(piperidin-1-yl)ethoxy)isoindoline-2-carboxylate]

Compound: CC1(C)C2C(=O)N(OC(=O)N3CCc4c(Br)cccc4C3)C(=O)C21 (centres unmarked) [25b, 6,6-Dimethyl-2,4-dioxo-3-azabicyclo[3.1.0]hexan-3-yl 5-bromo-3,4-dihydro isoquinoline-2(1H)-carboxylate]
- fold loss in potency for ABHD6 (hABHD6): 2 fold
- hMGL inhibition, result in words (hMGL): inactive
- hFAAH inhibition, result in words (hFAAH): inactive
